# Source: PubChem (The Scripps Research Institute Molecular Screening Center)
# Only some compounds are listed: those with a hit (about 2.9% of all), similar ones and a draw of the others.
# PRMT1 inh = blocks human protein arginine methyltransferase 1; hit rate 1.3% among 370,000; recombinant PRMT1, activity-based probe fluorescence polarization; inhibition, % at 2.79 µM; Q99873;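 active = inhibition above about 21% made by adding two undisclosed values, limit read from the data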
# PAD4 FP inh = PAD4 (human) enzyme inhibition; hit rate 0.41% among 330,000; Q9UM07; recombinant PAD4, RCA probe fluorescence polarization; AID 485272; inhibition, % at 6.36 µM;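 active = percent inhibition above a cutoff equal to the mean of all tested compounds plus 3 SD, cut at about 15% in these data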;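 note: 0% = PAD4 with RCA probe and DMSO and 100% = probe without PAD4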
# Target sequence (Q9UM07 whole entry, looked up): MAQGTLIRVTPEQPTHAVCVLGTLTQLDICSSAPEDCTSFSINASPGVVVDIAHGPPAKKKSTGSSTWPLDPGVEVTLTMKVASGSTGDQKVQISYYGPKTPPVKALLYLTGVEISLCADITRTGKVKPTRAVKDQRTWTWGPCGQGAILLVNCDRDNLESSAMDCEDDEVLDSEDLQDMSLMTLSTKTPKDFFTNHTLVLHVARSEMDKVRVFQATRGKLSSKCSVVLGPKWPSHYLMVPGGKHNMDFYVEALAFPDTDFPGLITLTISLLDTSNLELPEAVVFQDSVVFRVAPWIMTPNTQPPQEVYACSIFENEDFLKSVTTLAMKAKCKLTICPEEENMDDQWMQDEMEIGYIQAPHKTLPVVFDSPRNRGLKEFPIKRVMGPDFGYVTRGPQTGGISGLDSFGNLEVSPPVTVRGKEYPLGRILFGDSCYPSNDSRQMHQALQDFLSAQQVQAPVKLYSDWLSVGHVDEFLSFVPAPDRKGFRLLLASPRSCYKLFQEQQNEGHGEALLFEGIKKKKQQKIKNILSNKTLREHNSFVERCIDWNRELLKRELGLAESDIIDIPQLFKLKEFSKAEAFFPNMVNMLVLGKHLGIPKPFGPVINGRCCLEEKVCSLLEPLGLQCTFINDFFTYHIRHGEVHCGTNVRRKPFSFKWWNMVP
# mABHD4 FP = ABHD4 (mouse) inhibition, primary FP screen. purified mABHD4, FP-Rh probe fluorescence polarization. inhibition, % at 8.92 µM. hit rate 0.54% among 370,000;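 active = inhibition exceeding the mean over every tested compound plus 3 SD, cut at about 30% in these data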;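 note: 0% = plate median of compound wells and 100% = S159A mutant with DMSO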
#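 Assay system: wild-type mouse ABHD4 protein; compound: single nominal dose of 8.92 µM, 0.89% DMSO final; schedule: 45 min + 60 min at 25 °C; measured by: FP readout, ex 525 nm / em 598 nm; evaluation: % inhibition of FP-Rh probe binding versus controls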
# SIAE inh = inhibitors of human sialic acid acetylesterase SIAE; Q9HAT2; SIAE FP-Rh probe binding, fluorescence polarization; inhibition, % at 9.66 µM; hit rate 0.69% among 370,000;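 active = inhibition above a cutoff: mean of compounds within the control limits plus 3 SD of those, cut at about 17% in these data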;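 note: 0% = plate median of compound wells and 100% = probe without SIAE protein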
# TCR-CD3 inh = blocks the human TCR-CD3 interaction | hit rate 0.37% among 360,000 | AID 651800 | inhibition, % at 9.4 µM | TAMRA-labeled TCR probe fluorescence, biochemical; in the data active = inhibition above about 19%;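 note: recombinant mutant TCR 2C K166C tagged with TAMRA read by polarization; 0% = receptor in buffer alone and 100% = receptor with positive control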
# HTRA1 inh = blocks human HTRA1 serine peptidase. hit rate 0.5% among 340,000. inhibition, % at 5.96 µM. recombinant HTRA1, FP-rhodamine activity-based probe, fluorescence polarization. Q92743; in the data active = inhibition above about 36%;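 note: 0% = enzyme with DMSO and 100% = wells lacking enzyme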
# HTRA1 conf = confirmation of human HTRA1 inhibitors; shares compounds with HTRA1 inh; recombinant HTRA1, FP-rhodamine activity-based probe, fluorescence polarization; hit rate 66% among 1,600; inhibition, % at 5.96 µM;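 active = mean inhibition over three repeats above a set limit taken from the earlier primary screen, cut at about 37% in these data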;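 note: 0% = HTRA1 with DMSO and 100% = wells lacking HTRA1; inhibitors block probe binding so polarization drops and inhibition rises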
# * = called active by the depositor; / = no result shown.
SMILES,PRMT1 inh,PAD4 FP inh,mABHD4 FP,SIAE inh,TCR-CD3 inh,HTRA1 inh,HTRA1 conf
CCc1noc(C)c1C(=O)Oc1ccc(N(C)S(=O)(=O)c2ccccc2)cc1,2.4,-6.2,-12.6,5.0,-13.5,36.4*,29.8
O=C(c1ccc(O)cc1)c1ccc(O)cc1O,1.6,3.4,0.0,-2.0,7.7,6.6,/
CC1Cc2ccccc2N1CC(=O)N(C)c1c(N)n(Cc2ccccc2)c(=O)[nH]c1=O (stereo not given),8.5,-4.2,7.8,-10.6,-2.1,43.4*,2.0
O=C(Oc1c(CN2CCOCC2)cc(Cl)c2cccnc12)c1ccccc1Cl,0.9,-6.5,11.8,16.1,-5.3,37.1*,39.2*
Cc1ccc(C2CCC3(CCC(=O)N3CCO)CC2)cc1 (stereo not given),-3.0,/,-0.3,-0.2,/,/,/
Cc1cc(-c2n[nH]c(=S)n2N=Cc2ccc(-c3ccccc3)cc2)n[nH]1,8.4,/,-0.7,5.2,/,/,/
O=C(CN1C(=O)/C(=C/c2ccccc2)SC1=S)NNC(=O)c1ccccc1O,3.6,-4.4,-0.5,2.2,18.2,55.4*,41.7*
Cc1ccc(N=Cc2ccc[nH]2)c(O)c1,6.1,-17.9,7.9,-4.2,-12.0,44.1*,21.2
Oc1c(Cl)cc(Cl)c2cccnc12,1.1,/,11.1,22.6*,-3.1,48.2*,56.0*
O=C1C=C(O)c2[nH]c(=O)ccc2C1=O,5.6,/,17.1,0.9,9.0,46.5*,13.3
O=C(C(=O)N1CCC(CNS(=O)(=O)c2ccccc2OC(F)(F)F)CC1)c1cccs1,3.5,/,-10.1,-5.3,-6.0,/,/
CCOc1ccc(-n2c(SCC(=O)c3ccc4ccccc4c3)nnc2-c2ccc(OC)cc2)cc1,0.3,/,-2.6,-2.4,/,/,/
CCOC(=O)/C(=N\Nc1ccc(OC)cc1)c1csc(Nc2ccccc2)n1,-2.4,4.4,12.6,15.3,4.8,42.9*,27.7
CN1CCN(C(c2ccc(Br)cc2)c2cc(Cl)c3cccnc3c2O)CC1 (stereo not given),-3.2,-3.8,-5.1,-4.0,-15.7,51.7*,70.2*
Cc1ccc(N=Nc2ccc(O)c3ncccc23)cc1,-1.1,-4.1,16.3,3.2,5.1,49.7*,69.5*
S=c1[nH]nc(COc2ccccc2)n1/N=C/c1ccncc1,-4.8,-5.0,-0.1,6.4,-3.7,-8.7,/
O=c1cc(CN2CCN(Cc3ccccc3)CC2)c2ccc(O)c(O)c2o1,6.4,-1.8,19.4,1.2,11.0,60.8*,69.6*
COc1cc(C(=O)Oc2c(CN3CCOCC3)cc(Cl)c3cccnc23)cc(OC)c1OC,/,-7.8,/,/,/,50.0*,71.4*
O=C(Nc1ccc2c(c1)C(=O)c1ccccc1-2)c1ccccc1,3.8,/,1.1,-8.3,-5.1,-9.1,/
Cc1cc(N2CCN(C(=O)OC(C)(C)C)C[C@H]2C)ccc1N1CCS(=O)(=O)CC1,-4.2,/,0.1,0.9,-2.8,/,/
Nc1ccc(F)c(CN2CCN(c3ncc(Cc4ccccc4)cn3)CC2)c1,2.3,/,-8.2,6.8,-4.1,/,/
O=C(O)Cc1ccc(N=Nc2c(O)c(C(=O)O)cc3ccccc23)cc1,19.2,0.7,21.8,6.5,9.8,45.4*,42.6*
O=C(N/N=C\c1ccc([N+](=O)[O-])s1)c1cncc(Br)c1,-2.4,3.3,1.8,-6.3,-2.4,56.2*,52.0*
O=C(Oc1c(Cl)cc(Cl)c2cccnc12)c1cccs1,-2.0,0.9,15.4,10.0,-4.7,44.8*,24.1
COc1cccc(/C=C2\CC3(OC(=O)C4CCCC4)CCCN2C3)c1 (stereo not given),0.6,/,-1.8,13.0,/,/,/
SMILES,PRMT1 inh,PAD4 FP inh,mABHD4 FP,SIAE inh,TCR-CD3 inh,HTRA1 inh,HTRA1 conf
CC1(C)CC(=O)N(CC(=O)N2CCN(c3cccc(C(F)(F)F)c3)CC2)c2ccccc2S1(=O)=O,3.5,/,-1.0,12.8,/,/,/
CCOC(=O)[C@]12CCCC3=C1N(CCC3)C(=O)[C@@H](CC(=O)NCCC(C)C)C2,-3.9,/,3.9,-2.7,/,/,/
CCC(=O)NC(C)c1cc(Cl)c2cccnc2c1O (stereo not given),-2.3,3.5,-1.3,7.8,4.0,47.6*,82.3*
COCCN1Cc2cc(C(=O)OC)c3c(c2C1=O)c1cc(F)ccc1n3S(=O)(=O)c1ccc(C)cc1,5.8,/,-8.7,-1.7,-6.8,/,/
CCc1ccc(Nc2ccc3nonc3c2[N+](=O)[O-])cc1,0.8,-5.2,3.9,-4.6,5.1,6.2,/
COc1ccc(-c2cc(=Nc3c(C)n(C)n(-c4ccccc4)c3=O)c3ccccc3o2)cc1,2.3,-2.6,1.7,7.3,3.0,-3.5,/
O=C(Oc1ccc(/C=N/NC(=O)c2ccccc2O)cc1)c1ccccc1,0.5,5.1,-6.2,-3.8,0.9,40.5*,-6.0
Cc1ccc2c(Cl)cc(Cl)c(O)c2n1,-4.8,/,5.2,11.2,-4.4,39.8*,46.9*
O=C(Nc1ccc(Cl)c(Cl)c1)C1CCCN(c2nnc(-n3cccc3)s2)C1 (stereo not given),0.2,/,-54.4,1.1,/,/,/
COc1ccc(-c2cccc3c4c([nH]c23)[C@@H]2C[C@H]3[C@@H](C(=O)N2CC4)[C@H](C)ON3C)cc1,-2.5,/,8.8,7.0,-0.6,/,/
CCOc1ccc2cc(C3CC(c4ccco4)=NN3S(=O)(=O)c3ccccc3)c(Cl)nc2c1 (stereo not given),3.1,-1.5,-15.9,-7.7,-4.7,-28.2,/
CCOC(=O)N1CCN(S(=O)(=O)c2ccc(C(=O)Nc3sc4c(c3C(=O)OC)CCN(C)C4)cc2)CC1,-1.0,-0.3,1.8,-4.6,-3.2,52.7*,49.0*
O=C(Oc1c(Cl)cc(Cl)c2cccnc12)c1ccco1,-5.6,-4.2,16.1,7.1,3.2,59.0*,54.4*
Oc1ccc(/C=N/Nc2cccc3cccnc23)c(O)c1,8.9,-0.8,28.6,7.4,-4.6,47.0*,32.5
Cc1ccc2nc(-c3ccccn3)[nH]c2c1,1.0,-0.8,6.7,0.9,-5.6,41.7*,32.8
CCn1c(SCC(=O)Nc2ccccc2-c2ccccc2)nnc1-c1ccc(Cl)cc1,-3.5,/,1.9,1.1,/,/,/
O=c1oc2cc(O)c(Cl)cc2c2ccccc12,1.7,0.8,8.0,1.1,5.5,4.3,/
O=C(/C=C/c1cccs1)NC(=S)NNC(=O)c1ccccc1O,-1.0,-7.2,6.0,6.3,-11.4,48.1*,57.5*
CCCC(=Nc1ccccc1)C1=C(O)C(C(=O)OC)C(C)(C)CC1=O (stereo not given),0.2,-2.3,6.0,0.1,3.0,5.3,/
COc1ccccc1NS(=O)(=O)c1cc(N)ccc1N1CCOCC1,11.6,2.0,3.1,6.4,-3.7,37.0*,-13.2
O=C(c1ccc(-c2cc(O)c3ncccc3c2)cc1)N1CCNCC1,-1.5,0.1,5.4,-1.0,-7.1,62.5*,49.5*
COC(=O)c1cc2c(c3c4cc(F)ccc4n(S(=O)(=O)c4cccc(C)c4)c13)C(=O)N(Cc1ccc(C(F)(F)F)cc1)C2,4.1,/,-9.3,-7.1,-5.4,/,/
COC(=O)c1ccsc1NS(C)(=O)=O,6.3,/,-7.0,-4.1,-1.6,/,/
CO[C@H]([C@H](C)/C=C/N(C)C=O)[C@@H](C)C(=O)CC[C@H](C)[C@H](O)[C@H](C)[C@H]1OC(=O)/C=C/C(C)=C/C[C@H](O)C[C@@H]2C=CC[C@@H](C[C@H](OC)[C@@]3(CO3)[C@@H](OC)C[C@@H](OC)[C@@H]1C)O2,-1.3,/,4.6,2.6,/,/,/
